Consider 30 molecules from ChEMBL document CHEMBL4602726, “Discovery of the First Vitamin K Analogue as a Potential Treatment of Pharmacoresistant Seizures” (J Med Chem, 2020).

As usually defined, the ED50 is the midpoint of the dose-response relation. As a reminder, the TD50 is the 50% point of the dose-response relation for the toxic effect studied. As a reminder, the AUC(0-t) is exposure summed from dosing to a finite time, without extrapolation to infinity. The Cmax is the highest concentration seen after dosing. The term Tmax denotes the time at which the peak concentration occurs. A word on the half-life: it is the time in which the quantity being followed falls by half. By EC50 is commonly meant the concentration at which the effect is half-maximal.

A short description of data set [1]: Toxicity in mouse HT22 cells assessed as inhibition of cell viability at 50 uM incubated for 48 hrs by Cell-titer-Blue dye based fluorescence spectrophotometry relative to control. Also noted: species or system HT-22. The note with it: read-out: Activity. The method in brief:
(§1)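 HT-22 cells in DMEM high glucose with 10% FBS, 2000 per well. Serially diluted compound added after 12 h, incubated 48 h. […] Background subtracted, normalized to control wells.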

A short description of data set [2]: Toxicity in mouse HT22 cells assessed as inhibition of cell viability at 10 uM incubated for 48 hrs by Cell-titer-Blue dye based fluorescence spectrophotometry relative to control. Further details: species or system HT-22. The note with it: read-out: Activity. The gist of the method: as §1
In data set [3] the test system is Mus musculus. Kind of data set: Anti-seizure activity in ip dosed CF1 mouse assessed as attenuation of psychomotor seizures at stimulus intensities of 42 mA at pre-treated at 1 hr before test by 6 Hz limbic seizure test relative to control. It counts as functional.
For data set [4], the species on record is Danio rerio. Kind of data set: Anti-seizure activity in Zebrafish larvae assessed as reduction in PTZ-induced increase in total swimming distance in 15 mins at 5 uM pre-incubated for 1 hr prior to PTZ-induced seizure induction relative to control. In kind it is functional. Further details: scale not given: the % may be the effect or the level left.
For data set [5], the species on record is Danio rerio. Description: Increase in ATP concentration in zebrafish at 1 uM incubated for 24 hrs by fluorometric ATP assay relative to control. It counts as functional. The method in brief:
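7 dpf zebrafish larvae, one per well, kept at 28.5°C for 24 h with compound in E3 buffer (DMSO stock). DMSO vehicle in control wells. Twelve fish per condition pooled, flash-frozen, homogenized in ATP buffer and centrifuged. ATP in the supernatant read by fluorescence at ex 535/em 587 nm, normalized to total protein (BCA), and expressed as nmole/mg relative to DMSO control. n = 7–13.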

The nature of data set [6]: Toxicity in CF1 mouse assessed as induction of motor impairment during acute (1 hr) observation period by rotarod assay. The conditions noted are these: CF1, mouse, in vivo. The gist of the method:
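Male CF-1 mice, ip dosing in miglyol 840/DMSO (95%/5%), up to 800 mg/kg. Rotarod at 6 rpm done 1 h after dosing, on the same animals just before 6 Hz testing. Falling three times within one minute scored as impaired; animals also inspected visually.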
On the technique in general: Falling from the rotarod earlier than controls is read as motor impairment.

The species named for data set [7] is Danio rerio. Kind of data set: Anti-seizure activity in Zebrafish larvae assessed as reduction in PTZ-induced increase in total swimming distance in 15 mins at 10 uM pre-incubated for 1 hr prior to PTZ-induced seizure induction relative to control. In kind it is functional. Further details: scale not given: the % may be the effect or the level left.
Data set [8] in a line: AUClast in CD1 mouse at 20 mg/kg, ip measured after 0.083 to 24 hrs by LC-MS/MS analysis. It counts as ADME, organism-based. Further details: time lower 0.083 hr, dose 20 mg/kg, time upper 24 hr, route intraperitoneal. The conditions noted are these: in vivo. The method in brief: (§2)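 Male CD-1 mice, 3 per route. Oral and ip at 20 mg/kg by gavage needle; iv at 5 mg/kg by tail vein. Vehicles were 20% DMA:40% PEG300:40% H2O for oral/iv and 5% DMSO:95% Neobee for ip. Blood sampled 0.083–24 h, plasma protein-precipitated with acetonitrile plus internal standard, LC-MS/MS (MRM). Non-compartmental analysis, linear trapezoidal AUC.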

Data set [9] can be described thus: Toxicity in Zebrafish. Also noted: species or system Danio rerio. The conditions noted are these: in vivo, read-out: LD50 (the source's name).
The nature of data set [10]: Cmax in CD1 mouse at 20 mg/kg, ip measured after 0.083 to 24 hrs by LC-MS/MS analysis. The conditions noted are these: in vivo. Further details: dose 20 mg/kg, route intraperitoneal. In kind it is ADME, organism-based. The method in brief: as §2
Data set [11] is described as follows: Tmax in CD1 mouse at 20 mg/kg, ip measured after 0.083 to 24 hrs by LC-MS/MS analysis. It counts as ADME, organism-based. The conditions noted are these: in vivo.
Data set [12] in a line: Half life in CD1 mouse at 20 mg/kg, ip measured after 0.083 to 24 hrs by LC-MS/MS analysis. In kind it is ADME, organism-based. The note with it: in vivo. The gist of the method: as §2
The species named for data set [13] is Danio rerio. Description: Anti-seizure activity in Zebrafish. It counts as functional, organism-based. The method in brief: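 Single 7 dpf zebrafish larvae per well, pretreated 1 h at […] with compound (10 or 5 μM) in E3 buffer from DMSO stock. Then 15 mM PTZ added and movement tracked 15 min in 1-min bins. VPA 5 and 10 mM as positive controls, n=8 per group, one-way ANOVA.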

Data set [14] is described as follows: Half life in mouse. It counts as ADME, organism-based. The note with it: in vivo.
The nature of data set [15]: Drug reactivity with 2-mercaptoethanol measured over 6 hrs. In kind it is physicochemical.

As to `CN(C)CCNC1=CC(=O)c2ccccc2C1=O`, in data set [1], the inhibition at 48 h, 50 µM was 99.8%. In [2], the inhibition at 48 h, 10 µM was 82.6%.

Regarding `CCCC(CCC)C(=O)O` [VALPROIC ACID], the ED50 in data set [3] amounted to 289 mg/kg.

For the molecule `CC(O)CCNC1=CC(=O)c2ccccc2C1=O` (stereo not drawn), the inhibition at 48 h, 50 µM in data set [1] stood at 64.2%. The Activity in [4] is given as 0.78%. For the same molecule, in data set [2], the inhibition at 48 h, 10 µM was found to be 19.4%.

For `O=C1C=C(NCCC2CCC2)C(=O)c2ccccc21`, the inhibition at 48 h, 50 µM in data set [1] was 36.3%. The Activity in data set [5] turned out to be 21.4%. Besides, the inhibition at 48 h, 10 µM in [2] came to 27.2%.

On to `NC(=O)OCC(COC(N)=O)c1ccccc1` [FELBAMATE], for which the TD50 at 1 h in [6] stood at 452 mg/kg. For the same molecule, the ED50 in [3] turned out to be 97.5 mg/kg.

Turning to `CC[C@@H](C(N)=O)N1CCCC1=O`, the TD50 at 1 h in data set [6] is above 500 mg/kg.

As to `CN(CCCNC1=CC(=O)c2ccccc2C1=O)c1ccccc1`, in data set [1], the inhibition at 48 h, 50 µM is 10.2%. Besides, the Activity in [4] stood at 7.3%. Moreover, the inhibition at 48 h, 10 µM in [2] is 11.5%.

For `CCC(C)CNC1=CC(=O)c2ccccc2C1=O` (stereo not drawn), in data set [1], the inhibition at 48 h, 50 µM was found to be 41.2%. Further, the Activity in [4] is listed as 23%. Moreover, the inhibition at 48 h, 10 µM in [2] was 14.8%.

As to `CC(C)=CCNC1=CC(=O)c2ccccc2C1=O`, the inhibition at 48 h, 50 µM in data set [1] came to 38.3%. Also, in data set [4], the Activity was -4.4%. In addition, the inhibition at 48 h, 10 µM in [2] was found to be 15%.

Regarding `CCN(CC)CCNC1=CC(=O)c2ccccc2C1=O`, the inhibition at 48 h, 50 µM in data set [1] is 100%. The Activity in [4] is on record as -7.2%; in [7] it was 27%. Also, the inhibition at 48 h, 10 µM in data set [2] was determined as 83.8%.

Take `CC(C)CCCNC1=CC(=O)c2ccccc2C1=O`: the inhibition at 48 h, 50 µM in [1] was 21.3%. The inhibition at 48 h, 10 µM in data set [2] amounted to 28.8%.

As to `CC1=C(NCCC(C)(C)C)C(=O)c2ccccc2C1=O`, in data set [1], the inhibition at 48 h, 50 µM was 17.5%. Further, the Activity in data set [4] came out at 3.3%. Also, the inhibition at 48 h, 10 µM in data set [2] amounted to 10.2%.

`O=C1C=C(NCCC2CCCCC2)C(=O)c2ccccc21`: in data set [1], the inhibition at 48 h, 50 µM came to 2.09%. In addition, the inhibition at 48 h, 10 µM in [2] came to 0.07%.

Consider `CC(C)CC(C)NC1=CC(=O)c2ccccc2C1=O` (stereo not drawn), for which, in data set [1], the inhibition at 48 h, 50 µM was determined as 15%. In [2], the inhibition at 48 h, 10 µM turned out to be 2.09%.

Take `O=C1C=C(NCCC2CC2)C(=O)c2ccccc21`: the inhibition at 48 h, 50 µM in data set [1] turned out to be 56.4%. Besides, in data set [2], the inhibition at 48 h, 10 µM was determined as 34.7%.

On to `CN(C)CCCNC1=CC(=O)c2ccccc2C1=O`, for which the inhibition at 48 h, 50 µM in data set [1] was determined as 96.7%. Also, the inhibition at 48 h, 10 µM in data set [2] was 74.5%. The Activity in data set [7] was -2.9%.

Take `CC(C)(O)CCNC1=CC(=O)c2ccccc2C1=O`: the inhibition at 48 h, 50 µM in data set [1] is 59.7%. The Activity was 9.5% in [4] and -5.6% in [7]. In addition, the inhibition at 48 h, 10 µM in data set [2] came to 25.5%.

For the molecule `CC(CO)CCNC1=CC(=O)c2ccccc2C1=O` (stereo not drawn), the inhibition at 48 h, 50 µM in data set [1] came out at 76.7%. For the same molecule, the Activity in [4] is on record as -2.4%; in data set [7], 8.2%. In addition, the inhibition at 48 h, 10 µM in [2] was 25.7%.

For `C#CCNC1=CC(=O)c2ccccc2C1=O`, the AUC(0-t) in data set [8] is 978 ng·h/mL. Besides, in data set [9], the LC50 was above 20 µM. Further, the peak concentration (Cmax) in [10] worked out at 1490 ng/mL. The Activity is 7.4% in data set [4] and 5.4% in data set [7]. For the same molecule, the Tmax in [11] amounted to 15 min. Besides, the half-life in data set [12] and in [14] was 66 min in each case. Further, the half-maximal effective concentration (EC50) in data set [13] was determined as 20 µM.

Regarding `O=C1C=C(NCCC2CCCC2)C(=O)c2ccccc21`, the inhibition at 48 h, 50 µM in data set [1] came out at 43.8%. Further, the Activity in [4] was found to be 45%. In addition, the inhibition at 48 h, 10 µM in data set [2] was found to be 35.4%.

As to `O=C1C=C(NCC2CCC2)C(=O)c2ccccc21`, the inhibition at 48 h, 50 µM in data set [1] was 62.3%. Moreover, the inhibition at 48 h, 10 µM in data set [2] is 33.7%.

With `C=C(C)[C@@H]1CCC(C)=C[C@H]1c1c(O)cc(CCCCC)cc1O` [CANNABIDIOL], in data set [3], the ED50 worked out at 174 mg/kg.

As for `CCN(C)CCNC1=CC(=O)c2ccccc2C1=O`, the inhibition at 48 h, 50 µM in data set [1] is 101%. Besides, the inhibition at 48 h, 10 µM in data set [2] was 86.2%.

On to `CCC(O)CNC1=CC(=O)c2ccccc2C1=O` (stereo not drawn), for which the inhibition at 48 h, 50 µM in data set [1] came to 69%. Besides, the inhibition at 48 h, 10 µM in data set [2] is 38.6%.

`CC1=CC(=O)c2ccccc2C1=O` [MENADIONE]: in [9], the LC50 is 6 µM. Moreover, a half-maximal effect in [13] (EC50) was put at 3 µM. Besides, the half-life in [14] amounted to 27 min. Besides, the Drug metabolism result in data set [15] was “Metabolite_Detected”.

As to `CC(C)(C)CCCNC1=CC(=O)c2ccccc2C1=O`, the inhibition at 48 h, 50 µM in data set [1] is 6.75%. Besides, the Activity in data set [4] is on record as -3%. The inhibition at 48 h, 10 µM in data set [2] was 3.81%.

As to `CC(C)(C)CNC1=CC(=O)c2ccccc2C1=O`, in [1], the inhibition at 48 h, 50 µM is 22.4%. Besides, the inhibition at 48 h, 10 µM in data set [2] is 10.8%.

Take `O=C1C=C(NCC2CC2)C(=O)c2ccccc21`: the inhibition at 48 h, 50 µM in data set [1] was 54.1%. Moreover, the Activity in data set [4] and in data set [7] was -10.1% throughout. Further, the inhibition at 48 h, 10 µM in data set [2] was 16.8%.

In the case of `CC(C)(C)CCNC1=CC(=O)c2ccccc2C1=O`, in [1], the inhibition at 48 h, 50 µM was determined as 17%. The inhibition at 48 h, 10 µM in data set [2] turned out to be 11.9%.

In the case of `CC1=C(NCCC(C)C)C(=O)c2ccccc2C1=O`, the inhibition at 48 h, 50 µM in [1] was 21.4%. In data set [2], the inhibition at 48 h, 10 µM was 11.2%.
